Test results as given in ChEMBL document CHEMBL1131470, “Inhibition of human O6-alkylguanine-DNA alkyltransferase and potentiation of the cytotoxicity of chloroethylnitrosourea by 4(6)-(benzyloxy)-2,6(4)-diamino-5-(nitro or nitroso)pyrimidine derivatives and analogues” (J Med Chem, 1998).
pIC50: −log10 of the molar value.

Columns and labels:
HeLa [1] = assay: The compound was tested for its ability to enhance the cytotoxicity of ACNU toward HeLa S3 cells at 10 uM dose; assay type: functional, Homo sapiens
Procedure, shortened: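 HeLa S3 cervical tumour cells (AGAT activity 418 fmol/mg protein) pretreated 2 h with test compound […], then exposed to increasing ACNU concentrations. Dose-modifying factor = IC50 for ACNU alone divided by IC50 for compound pretreatment followed by ACNU.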

[2] = molecular target: T1, Methylated-DNA--protein-cysteine methyltransferase (Homo sapiens, UniProt P16455); assay: In vitro inhibitory activity against human O6-alkylguanine-DNA alkyltransferase (AGAT)
T1 sequence (P16455 whole entry): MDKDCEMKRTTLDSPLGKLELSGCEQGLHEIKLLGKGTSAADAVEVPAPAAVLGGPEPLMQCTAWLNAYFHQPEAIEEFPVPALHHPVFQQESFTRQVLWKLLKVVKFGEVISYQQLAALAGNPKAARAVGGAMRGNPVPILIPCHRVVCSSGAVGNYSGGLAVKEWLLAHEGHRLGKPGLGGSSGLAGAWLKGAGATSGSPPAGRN

HeLa [3] = assay: The compound was tested for its ability to enhance the cytotoxicity of ACNU toward HeLa S3 cells at 1 uM dose; assay type: functional, Homo sapiens
Procedure, shortened: (§1)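 HeLa S3 cervical tumour cells (AGAT activity 418 fmol/mg protein) pretreated with test compound for 2 h at 0.01, 0.1, 1 or 10 μM, then exposed to increasing ACNU concentrations. Cytotoxicity measured by a previously reported method. Dose-modifying factor = IC50 for ACNU alone divided by IC50 for compound pretreatment followed by ACNU.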

[4] = The compound was tested for its ability to enhance the cytotoxicity of ACNU toward HeLa S3 cells at 10 uM dose; 'b' means toxicity appeared at this dose; assay type: cell-based; settings: human; procedure, shortened: as §1
HeLa [5] = assay: The compound was tested for its ability to enhance the cytotoxicity of ACNU toward HeLa S3 cells at 0.1 uM dose; assay type: functional, Homo sapiens; procedure, shortened: as §1
HeLa [6] = assay: The compound was tested for its ability to enhance the cytotoxicity of ACNU toward HeLa S3 cells at 0.01 uM dose; assay type: functional, Homo sapiens; procedure, shortened: as §1

| SMILES | Dose-modifying factor (HeLa [1]) | pIC50 [2] | Dose-modifying factor (HeLa [3]) | Dose-modifying factor [4] | Dose-modifying factor (HeLa [5]) | Dose-modifying factor (HeLa [6]) |
| --- | --- | --- | --- | --- | --- | --- |
| Nc1cc(OCc2ccccc2)nc(N)n1 | 1 | 3.77 |  |  |  |  |
| Nc1nc(N)c([N+](=O)[O-])c(OCc2ccccc2)n1 |  |  | 4 | Toxicity appeared at this dose | 1.2 |  |
| Nc1nc(N)c([N+](=O)[O-])c(OCc2ccncc2)n1 |  |  | 3.9 | Toxicity appeared at this dose | 1.2 |  |
| Nc1nc(N)c(N=O)c(OCc2ccc(F)cc2)n1 |  |  | 9.2 | Toxicity appeared at this dose | 5.8 | 1.4 |
| Nc1nc(N)c([N+](=O)[O-])c(OCc2ccccc2F)n1 |  |  | 1.1 | Toxicity appeared at this dose | 1 |  |
| Nc1nc(N)c([N+](=O)[O-])c(OCc2ccc(F)cc2)n1 |  |  | 5.1 | Toxicity appeared at this dose | 1.5 |  |
| Nc1nc(N)c([N+](=O)[O-])c(OCc2ccccn2)n1 |  |  | 1 | Toxicity appeared at this dose | 1 |  |
| Nc1nc(N)c([N+](=O)[O-])c(OCc2cccc(F)c2)n1 |  |  | 4.8 | Toxicity appeared at this dose | 1.2 |  |
| Nc1nc(N)c(N=O)c(OCc2ccncc2)n1 |  |  | 7.3 | Toxicity appeared at this dose | 2.9 | 1 |
| Nc1nc(N)c([N+](=O)[O-])c(OCc2cccnc2)n1 |  |  | 3.6 | Toxicity appeared at this dose | 1.2 |  |
| Nc1nc(N)c(N=O)c(OCc2ccccc2)n1 |  | 6.89 | 8.8 |  | 4.3 | 1.2 |
| Nc1nc(OCc2ccccc2)c2nc[nH]c2n1 [6-O-BENZYLGUANINE] | 7.6 |  | 4.4 |  | 1.3 |  |
